Experimental findings from ChEMBL document CHEMBL1152928, “Ingol and ingenol diterpenes from the aerial parts of Euphorbia royleana and their antiangiogenic activities” (J Nat Prod, 2009) are described below.

Test [1] can be described thus: Antiangiogenic activity in zebrafish embryo assessed as inhibition of intersegmental vessels growth after 24 hours by alkaline phosphatase staining. The class given is functional, tissue-based, Danio rerio. In outline: (§1)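 Embryos at 24 hpf randomly distributed into wells and exposed 24 h. Intersegmental vessels visualized by GFP labeling plus endogenous alkaline phosphatase staining. Activity derived from inhibition ratio of angiogenesis versus 0.1% DMSO vehicle control. PTK787 positive control.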

Test [2] is described as follows: Antiangiogenic activity in zebrafish embryo assessed as inhibition of intersegmental vessel growth at 1 ug/mL after 24 hours by alkaline phosphatase staining relative to control. The format is functional, Danio rerio. In outline: as §1
Test [3] in a line: Antiangiogenic activity in zebrafish embryo assessed as inhibition of intersegmental vessel growth at 3 ug/mL after 24 hours by alkaline phosphatase staining relative to control. The class given is functional, Danio rerio. Put shortly: as §1
A short description of test [4]: Antiangiogenic activity in zebrafish embryo assessed as inhibition of intersegmental vessel growth at 10 ug/mL after 24 hours by alkaline phosphatase staining relative to control. The class given is functional, Danio rerio. Put shortly: as §1
Test [5] is described as follows: Antiangiogenic activity in zebrafish embryo assessed as inhibition of intersegmental vessel growth at 5 ug/mL after 24 hours by alkaline phosphatase staining relative to PTK787. The format is functional, Danio rerio.
Test [6] can be described thus: Antiangiogenic activity in zebrafish embryo assessed as inhibition of intersegmental vessel growth at 0.1 ug/mL after 24 hours by alkaline phosphatase staining relative to control. The class given is functional, Danio rerio. Put shortly:
as §1

Where only a bound is given, the exact number is not on record here.

Usually IC50 stands for the midpoint of a concentration-inhibition curve. `CC(=O)O[C@H]1[C@H]2[C@@H]([C@H](OC(C)=O)[C@@H](C)C(=O)[C@@]34C[C@H](C)[C@H](OC(C)=O)[C@]3(/C=C(\C)[C@H]1OC(=O)c1ccccc1)O4)C2(C)C`: the IC50 in test [1] was above 5 µg/mL.
Consider `C/C=C(\C)C(=O)O[C@H]1[C@H]2[C@@H]([C@H](OC(C)=O)[C@@H](C)C(=O)[C@@]34C[C@@H](C)[C@H](OC(=O)c5ccccc5)[C@]3(/C=C(\C)[C@H]1O)O4)C2(C)C`, for which the “inhibition (INH)” value in test [2] was 5.4%; in test [3] it was 1.1%; in test [4], 0%. The half-inhibitory concentration (IC50) in test [1] is above 5 µg/mL.
Regarding `C/C=C(\C)C(=O)O[C@@H]1/C(C)=C/[C@@]23O[C@@]2(C[C@H](C)[C@@H]3OC(=O)/C(C)=C/C)C(=O)[C@H](C)[C@@H](OC(C)=O)[C@@H]2[C@H]([C@@H]1OC(C)=O)C2(C)C`, the “inhibition (INH)” value in test [3] came out at 5.8%; in test [5], 5.8%; in test [4], 5%. Also, the IC50 in test [1] was above 5 µg/mL.
For the compound `C/C=C(\C)C(=O)O[C@H]1[C@H]2[C@@H]([C@H](OC(C)=O)[C@@H](C)C(=O)[C@@]34C[C@H](C)[C@H](OC(=O)/C(C)=C/C)[C@]3(/C=C(\C)[C@H]1OC(=O)c1ccccc1)O4)C2(C)C`, the “inhibition (INH)” value in test [3] was 4.7%; in test [5], 1.1%; in test [4], 12.2%. Further, the IC50 in test [1] was above 5 µg/mL.
Regarding `C/C=C(\C)C(=O)O[C@H]1[C@@H](C)C[C@@]23O[C@@]12/C=C(\C)[C@@H](O)[C@@H](OC(=O)c1ccccc1)[C@H]1[C@@H]([C@H](OC(C)=O)[C@@H](C)C3=O)C1(C)C`, the “inhibition (INH)” value in test [2] amounted to 4.7%; in test [3] it was 3.6%; in test [4], 4.7%. The IC50 in test [1] was above 5 µg/mL.
`CC(=O)O[C@H]1[C@@H]2[C@H]([C@H](OC(=O)c3ccccc3)[C@H](O)/C(C)=C/[C@@]34O[C@@]3(C[C@H](C)[C@@H]4OC(=O)c3ccccc3)C(=O)[C@@H]1C)C2(C)C`: the “inhibition (INH)” value is given as 0% in test [2], 2.1% in test [3] and 0% in test [4]. Besides, the IC50 in test [1] was above 5 µg/mL.
As for `C/C=C(\C)C(=O)O[C@H]1[C@H]2[C@@H]([C@H](OC(C)=O)[C@@H](C)C(=O)[C@@]34C[C@H](C)[C@H](OC(=O)/C(C)=C/C)[C@]3(/C=C(\C)[C@H]1O)O4)C2(C)C`, the entries for the “inhibition (INH)” value in test [2], in test [3] and in test [4] were 2.9%, 3.6% and 4.7%, respectively. Besides, the IC50 in test [1] is above 5 µg/mL.
On to `CC(=O)O[C@H]1[C@H]2[C@@H]([C@H](OC(C)=O)[C@@H](C)C(=O)[C@@]34C[C@H](C)[C@H](OC(=O)c5ccccc5)[C@]3(/C=C(\C)[C@H]1OC(=O)c1ccccc1)O4)C2(C)C`, for which the “inhibition (INH)” value in test [2], in test [3] and in test [4] was 1.8% in each case. In addition, the IC50 in test [1] is above 5 µg/mL.
For the compound `Clc1ccc(Nc2nnc(Cc3ccncc3)c3ccccc23)cc1.O=C(O)CCC(=O)O`, the results for the “inhibition (INH)” value in test [2], in test [6] and in test [4] were 95.5%, 34.6% and 100%, respectively. Besides, the IC50 in test [1] amounted to 0.15 µg/mL.
In the case of `C/C=C(\C)C(=O)O[C@H]1[C@H]2[C@@H]([C@H](OC(C)=O)[C@@H](C)C(=O)[C@@]34C[C@H](C)[C@H](OC(=O)c5ccccc5)[C@]3(/C=C(\C)[C@H]1O)O4)C2(C)C`, the “inhibition (INH)” value in test [3] was 5.4%; in test [5] it was 0%; in test [4], 3.2%. Further, in test [1], the IC50 is above 5 µg/mL.
As to `CC(=O)O[C@H]1[C@@H]2[C@H]([C@H](OC(=O)c3ccccc3)[C@H](O)/C(C)=C/[C@@]34O[C@@]3(C[C@@H](C)[C@@H]4OC(=O)c3ccccc3)C(=O)[C@@H]1C)C2(C)C`, the results for the “inhibition (INH)” value in test [2], in test [3] and in test [4] were 1.1%, 1.8% and 3.6%, respectively. The IC50 in test [1] was above 5 µg/mL.
